Measured values: ChEMBL document CHEMBL5058577, “EUbOPEN Chemogenomics Library 2 (Multiplex)” (2022)

System: Fibroblast
Assay: Multiplex assay against human fibroblast
Assay type: toxicity, cell-based
Summary of the method: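 With compound added, live cells were imaged on a CQ1 microscope at 37°C and 5% CO2; staining with Hoechst33342, BioTracker Green Microtubule Cytoskeleton Dye, MitoTracker Red and Annexin V Alexa Fluor 680 had been done at seeding. The CellPathfinder machine-learning gating scheme split cells into Hoechst high-intensity objects or normal cells, normal cells into healthy, pyknosed or fragmented nuclei, and pyknosed cells into mitotic or apoptotic. The tubulin, mitochondrial-mass and membrane-permeability phenotypes are per cents of healthy-nucleus cells.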

[1] = 12 h, 1 µM, compound concentration 1 uM, replicate 1
[2] = 12 h, 1 µM, compound concentration 1 uM, replicate 2
[3] = 12 h, 10 µM, compound concentration 10 uM, replicate 1
[4] = 12 h, 10 µM, compound concentration 10 uM, replicate 2
[5] = 24 h, 1 µM, compound concentration 1 uM, replicate 1
[6] = 24 h, 1 µM, compound concentration 1 uM, replicate 2
[7] = 24 h, 10 µM, compound concentration 10 uM, replicate 1
[8] = 24 h, 10 µM, compound concentration 10 uM, replicate 2
[9] = 48 h, 1 µM, compound concentration 1 uM, replicate 1
[10] = 48 h, 1 µM, compound concentration 1 uM, replicate 2
[11] = 48 h, 10 µM, compound concentration 10 uM, replicate 1
[12] = 48 h, 10 µM, compound concentration 10 uM, replicate 2

## COc1ccc2c(c1)C(C(=O)N(Cc1ccc(N(C)C)cc1)c1ccc(C(C)C)cc1)CCC2.Cl (configuration not stated)
[1]
  Population Apoptotic (%): 57%
  Population Fragmented Nuclei (%): 15%
  Population Healthy Nuclei (%): 72%
  Population Hoechst High Intensity Objects (%): 1%
  Population Membrane Permeable-Phenotype (%): 1%
  Population Mitochondria Different-Phenotype (%): 7%
  Population Mitotic Cells (%): 42%
  Population Normal (%): 98%
  Population Pyknosed Nuclei (%): 11%
  Population Tubulin-Different-Phenotype (%): 22%
  Total Cell Count: 163
[2]
  Population Apoptotic (%): 45%
  Population Fragmented Nuclei (%): 20%
  Population Healthy Nuclei (%): 55%
  Population Hoechst High Intensity Objects (%): 5%
  Population Membrane Permeable-Phenotype (%): 5%
  Population Mitochondria Different-Phenotype (%): 15%
  Population Mitotic Cells (%): 54%
  Population Normal (%): 94%
  Population Pyknosed Nuclei (%): 23%
  Population Tubulin-Different-Phenotype (%): 57%
  Total Cell Count: 138
[3]
  Population Apoptotic (%): 58%
  Population Fragmented Nuclei (%): 17%
  Population Healthy Nuclei (%): 69%
  Population Hoechst High Intensity Objects (%): 1%
  Population Membrane Permeable-Phenotype (%): 0%
  Population Mitochondria Different-Phenotype (%): 12%
  Population Mitotic Cells (%): 41%
  Population Normal (%): 98%
  Population Pyknosed Nuclei (%): 13%
  Population Tubulin-Different-Phenotype (%): 67%
  Total Cell Count: 181
[4]
  Population Apoptotic (%): 53%
  Population Fragmented Nuclei (%): 38%
  Population Healthy Nuclei (%): 51%
  Population Hoechst High Intensity Objects (%): 2%
  Population Membrane Permeable-Phenotype (%): 6%
  Population Mitochondria Different-Phenotype (%): 14%
  Population Mitotic Cells (%): 46%
  Population Normal (%): 97%
  Population Pyknosed Nuclei (%): 10%
  Population Tubulin-Different-Phenotype (%): 77%
  Total Cell Count: 148
[5]
  Population Apoptotic (%): 55%
  Population Fragmented Nuclei (%): 11%
  Population Healthy Nuclei (%): 77%
  Population Hoechst High Intensity Objects (%): 1%
  Population Membrane Permeable-Phenotype (%): 0%
  Population Mitochondria Different-Phenotype (%): 5%
  Population Mitotic Cells (%): 44%
  Population Normal (%): 98%
  Population Pyknosed Nuclei (%): 11%
  Population Tubulin-Different-Phenotype (%): 25%
  Total Cell Count: 156
[6]
  Population Fragmented Nuclei (%): 19%
  Population Healthy Nuclei (%): 59%
  Population Hoechst High Intensity Objects (%): 3%
  Population Membrane Permeable-Phenotype (%): 2%
  Population Mitochondria Different-Phenotype (%): 11%
  Population Normal (%): 96%
  Population Pyknosed Nuclei (%): 20%
  Population Tubulin-Different-Phenotype (%): 41%
  Total Cell Count: 136
[7]
  Population Apoptotic (%): 50%
  Population Fragmented Nuclei (%): 17%
  Population Healthy Nuclei (%): 72%
  Population Hoechst High Intensity Objects (%): 3%
  Population Membrane Permeable-Phenotype (%): 0%
  Population Mitochondria Different-Phenotype (%): 15%
  Population Mitotic Cells (%): 50%
  Population Normal (%): 96%
  Population Pyknosed Nuclei (%): 10%
  Population Tubulin-Different-Phenotype (%): 63%
  Total Cell Count: 180
[8]
  Population Apoptotic (%): 42%
  Population Fragmented Nuclei (%): 39%
  Population Healthy Nuclei (%): 55%
  Population Hoechst High Intensity Objects (%): 2%
  Population Membrane Permeable-Phenotype (%): 2%
  Population Mitochondria Different-Phenotype (%): 12%
  Population Mitotic Cells (%): 57%
  Population Normal (%): 97%
  Population Pyknosed Nuclei (%): 4%
  Population Tubulin-Different-Phenotype (%): 85%
  Total Cell Count: 148
[9]
  Population Apoptotic (%): 66%
  Population Fragmented Nuclei (%): 17%
  Population Healthy Nuclei (%): 75%
  Population Hoechst High Intensity Objects (%): 1%
  Population Membrane Permeable-Phenotype (%): 1%
  Population Mitochondria Different-Phenotype (%): 3%
  Population Mitotic Cells (%): 33%
  Population Normal (%): 98%
  Population Pyknosed Nuclei (%): 6%
  Population Tubulin-Different-Phenotype (%): 27%
  Total Cell Count: 180
[10]
  Population Apoptotic (%): 52%
  Population Fragmented Nuclei (%): 26%
  Population Healthy Nuclei (%): 61%
  Population Membrane Permeable-Phenotype (%): 5%
  Population Mitochondria Different-Phenotype (%): 13%
  Population Mitotic Cells (%): 47%
  Population Pyknosed Nuclei (%): 12%
  Population Tubulin-Different-Phenotype (%): 46%
  Total Cell Count: 152
[11]
  Population Apoptotic (%): 71%
  Population Fragmented Nuclei (%): 21%
  Population Healthy Nuclei (%): 71%
  Population Hoechst High Intensity Objects (%): 4%
  Population Membrane Permeable-Phenotype (%): 0%
  Population Mitochondria Different-Phenotype (%): 8%
  Population Mitotic Cells (%): 28%
  Population Normal (%): 95%
  Population Pyknosed Nuclei (%): 7%
  Population Tubulin-Different-Phenotype (%): 71%
  Total Cell Count: 203
[12]
  Population Apoptotic (%): 75%
  Population Fragmented Nuclei (%): 45%
  Population Healthy Nuclei (%): 52%
  Population Hoechst High Intensity Objects (%): 0%
  Population Membrane Permeable-Phenotype (%): 3%
  Population Mitotic Cells (%): 25%
  Population Normal (%): 99%
  Population Pyknosed Nuclei (%): 2%
  Population Tubulin-Different-Phenotype (%): 81%
  Total Cell Count: 174

## Cc1nc2ccc(Oc3ccc(F)cc3)cc2c(=O)n1C[C@H]1CCCN(C(C)C)C1.Cl
[1]
  Population Apoptotic (%): 34%
  Population Fragmented Nuclei (%): 19%
  Population Healthy Nuclei (%): 67%
  Population Hoechst High Intensity Objects (%): 5%
  Population Membrane Permeable-Phenotype (%): 1%
  Population Mitochondria Different-Phenotype (%): 4%
  Population Mitotic Cells (%): 65%
  Population Normal (%): 94%
  Population Pyknosed Nuclei (%): 13%
  Population Tubulin-Different-Phenotype (%): 31%
  Total Cell Count: 184
[2]
  Population Apoptotic (%): 44%
  Population Fragmented Nuclei (%): 24%
  Population Healthy Nuclei (%): 47%
  Population Hoechst High Intensity Objects (%): 9%
  Population Membrane Permeable-Phenotype (%): 21%
  Population Mitochondria Different-Phenotype (%): 8%
  Population Mitotic Cells (%): 55%
  Population Normal (%): 90%
  Population Pyknosed Nuclei (%): 29%
  Population Tubulin-Different-Phenotype (%): 70%
  Total Cell Count: 111
[3]
  Population Apoptotic (%): 53%
  Population Fragmented Nuclei (%): 19%
  Population Healthy Nuclei (%): 61%
  Population Hoechst High Intensity Objects (%): 4%
  Population Membrane Permeable-Phenotype (%): 1%
  Population Mitochondria Different-Phenotype (%): 22%
  Population Mitotic Cells (%): 46%
  Population Normal (%): 95%
  Population Pyknosed Nuclei (%): 19%
  Population Tubulin-Different-Phenotype (%): 88%
  Total Cell Count: 241
[4]
  Population Apoptotic (%): 61%
  Population Fragmented Nuclei (%): 36%
  Population Healthy Nuclei (%): 44%
  Population Hoechst High Intensity Objects (%): 3%
  Population Membrane Permeable-Phenotype (%): 5%
  Population Mitochondria Different-Phenotype (%): 25%
  Population Mitotic Cells (%): 38%
  Population Normal (%): 96%
  Population Tubulin-Different-Phenotype (%): 80%
  Total Cell Count: 205
[5]
  Population Apoptotic (%): 66%
  Population Fragmented Nuclei (%): 17%
  Population Healthy Nuclei (%): 68%
  Population Hoechst High Intensity Objects (%): 3%
  Population Membrane Permeable-Phenotype (%): 1%
  Population Mitochondria Different-Phenotype (%): 6%
  Population Mitotic Cells (%): 33%
  Population Normal (%): 96%
  Population Pyknosed Nuclei (%): 13%
  Population Tubulin-Different-Phenotype (%): 30%
  Total Cell Count: 186
[6]
  Population Apoptotic (%): 38%
  Population Fragmented Nuclei (%): 29%
  Population Healthy Nuclei (%): 50%
  Population Hoechst High Intensity Objects (%): 7%
  Population Membrane Permeable-Phenotype (%): 19%
  Population Mitochondria Different-Phenotype (%): 17%
  Population Mitotic Cells (%): 61%
  Population Normal (%): 92%
  Population Pyknosed Nuclei (%): 20%
  Population Tubulin-Different-Phenotype (%): 73%
  Total Cell Count: 112
[7]
  Population Apoptotic (%): 67%
  Population Fragmented Nuclei (%): 27%
  Population Healthy Nuclei (%): 58%
  Population Hoechst High Intensity Objects (%): 3%
  Population Membrane Permeable-Phenotype (%): 0%
  Population Mitochondria Different-Phenotype (%): 27%
  Population Mitotic Cells (%): 32%
  Population Normal (%): 96%
  Population Pyknosed Nuclei (%): 13%
  Population Tubulin-Different-Phenotype (%): 84%
  Total Cell Count: 290
[8]
  Population Apoptotic (%): 54%
  Population Fragmented Nuclei (%): 30%
  Population Healthy Nuclei (%): 52%
  Population Hoechst High Intensity Objects (%): 6%
  Population Membrane Permeable-Phenotype (%): 1%
  Population Mitochondria Different-Phenotype (%): 29%
  Population Mitotic Cells (%): 45%
  Population Normal (%): 93%
  Population Pyknosed Nuclei (%): 17%
  Population Tubulin-Different-Phenotype (%): 87%
  Total Cell Count: 187
[9]
  Population Apoptotic (%): 66%
  Population Fragmented Nuclei (%): 25%
  Population Healthy Nuclei (%): 66%
  Population Hoechst High Intensity Objects (%): 3%
  Population Membrane Permeable-Phenotype (%): 0%
  Population Mitochondria Different-Phenotype (%): 2%
  Population Mitotic Cells (%): 33%
  Population Normal (%): 96%
  Population Pyknosed Nuclei (%): 8%
  Population Tubulin-Different-Phenotype (%): 33%
  Total Cell Count: 184
[10]
  Population Apoptotic (%): 42%
  Population Fragmented Nuclei (%): 36%
  Population Healthy Nuclei (%): 44%
  Population Hoechst High Intensity Objects (%): 5%
  Population Membrane Permeable-Phenotype (%): 6%
  Population Mitochondria Different-Phenotype (%): 13%
  Population Mitotic Cells (%): 57%
  Population Normal (%): 94%
  Population Pyknosed Nuclei (%): 19%
  Population Tubulin-Different-Phenotype (%): 68%
  Total Cell Count: 105
[11]
  Population Apoptotic (%): 66%
  Population Fragmented Nuclei (%): 23%
  Population Healthy Nuclei (%): 65%
  Population Hoechst High Intensity Objects (%): 9%
  Population Membrane Permeable-Phenotype (%): 0%
  Population Mitochondria Different-Phenotype (%): 20%
  Population Mitotic Cells (%): 33%
  Population Normal (%): 90%
  Population Pyknosed Nuclei (%): 10%
  Population Tubulin-Different-Phenotype (%): 85%
  Total Cell Count: 290
[12]
  Population Apoptotic (%): 68%
  Population Fragmented Nuclei (%): 33%
  Population Healthy Nuclei (%): 53%
  Population Hoechst High Intensity Objects (%): 3%
  Population Membrane Permeable-Phenotype (%): 2%
  Population Mitochondria Different-Phenotype (%): 19%
  Population Mitotic Cells (%): 32%
  Population Normal (%): 96%
  Population Pyknosed Nuclei (%): 12%
  Total Cell Count: 201
